Reference: ChEMBL document CHEMBL1129388, “Structure-activity modifications of the HIV-1 inhibitors (+)-calanolide A and (-)-calanolide B” (J Med Chem, 1996)

Key:
[1] = Ratio of inhibitory concentration to that of effective concentration for protection of CEM-SS cells from cytopathic effects of HIV-1 (RF strain); format: functional
Outline: (§1)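 In vitro therapeutic index taken as IC50 divided by EC50.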

[2] = system: CEM-SS; experiment: Using the XTT assay for cell viability, inhibitory concentration to protect human lymphoblastoid CEM-SS cells from the cytopathic effects of HIV-1 (RF strain) was determined; format: functional, cell-based
Outline: (§2)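 Values reported as averages of quadruplicate determinations.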

[3] = system: CEM-SS; experiment: Using the XTT assay for cell viability, effective concentration to protect human lymphoblastoid CEM-SS cells from the cytopathic effects of HIV-1 (RF strain) was determined; format: functional, cell-based; outline: as §2
[4] = system: CEM-SS; experiment: Using the XTT assay for cell viability, effective concentration to protect human lymphoblastoid CEM-SS cells from the cytopathic effects of HIV-1 (RF strain) was determined; c - not measurabel; format: functional, cell-based; outline: as §2
[5] = system: CEM-SS; experiment: Using the XTT assay for cell viability, inhibitory concentration to protect human lymphoblastoid CEM-SS cells from the cytopathic effects of HIV-1 (RF strain) was determined; c - not measurabel; format: functional, cell-based; outline: as §2
[6] = system: CEM-SS; experiment: Using the XTT assay for cell viability, effective concentration to protect human lymphoblastoid CEM-SS cells from the cytopathic effects of HIV-1 (RF strain) was determined; c - not measurable; format: functional, cell-based; outline: as §2
[7] = system: CEM-SS; experiment: Using the XTT assay for cell viability, inhibitory concentration to protect human lymphoblastoid CEM-SS cells from the cytopathic effects of HIV-1 (RF strain) was determined; c - not measurable; format: functional, cell-based; outline: as §2
[8] = system: CEM-SS; experiment: (§3) Using the XTT assay for cell viability, effective concentration to protect human lymphoblastoid CEM-SS cells from the cytopathic effects of HIV-1 (RF strain) was determined; d - Not independently evaluated; not stable under assay conditions; rapidl y converts to active compound 2 under assay conditions.; format: functional, cell-based
[9] = system: CEM-SS; experiment: as §3, with “inhibitory” for “effective”, “rapid ly” for “rapidl y”; format: functional, cell-based
[10] = system: CEM-SS; experiment: Ratio of inhibitory concentration to that of effective concentration for protection of CEM-SS cells from cytopathic effects of HIV-1 (RF strain); not measurable; format: functional, cell-based; outline: as §1

| SMILES | TI [1] | IC50 [2] | EC50 [3] | other results |
| --- | --- | --- | --- | --- |
| CCCc1cc(=O)oc2c3c(c4c(c12)OC(C)(C)CC4)O[C@@H](C)[C@H](C)[C@@H]3O [7,8-DIHYDROCALANOLIDE B] | 41 | 8.2 µM | 0.2 µM |  |
| CCCc1cc(=O)oc2c3c(c4c(c12)OC(C)(C)C=C4)O[C@@H](C)[C@H](C)[C@H]3O [(-)-CALANOLIDE A] |  |  |  | EC50 [4]: Not measurable; IC50 [5]: Not measurable |
| CCCc1cc(=O)oc2c3c(c4c(c12)OC(C)(C)CC4)O[C@H](C)C(C)=C3 |  |  |  | EC50 [6]: Not measurable; IC50 [7]: Not measurable |
| CCCc1cc(=O)oc2c3c(c4c(c12)OC(C)(C)C=C4)O[C@@H](C)[C@H](C)C3=O | 24 | 8.5 µM | 0.4 µM |  |
| CCCc1cc(=O)oc2c3c(c4c(c12)OC(C)(C)C=C4)O[C@H](C)[C@@H](C)C3=O | 62 | 9.3 µM | 0.15 µM |  |
| CCCc1cc(=O)oc2c3c(c4c(c12)OC(C)(C)C=C4)O[C@@H](C)[C@H](C)[C@@H]3O [COSTATOLIDE] | 31 | 5.9 µM | 0.2 µM |  |
| CCCc1cc(=O)oc2c3c(c4c(c12)OC(C)(C)C=C4)O[C@H](C)[C@@H](C)[C@@H]3O [CALANOLIDE A] | 40 | 7.3 µM | 0.18 µM |  |
| CCCc1cc(=O)oc2c3c(c4c(c12)OC(C)(C)C=C4)O[C@@H](C)[C@H](C)[C@@H]3N=[N+]=[N-] | 4 | 5.9 µM | 1.6 µM |  |
| CCCc1cc(=O)oc2c3c(c4c(c12)OC(C)(C)CC4)O[C@@H](C)[C@H](C)C3=O | 21 | 7.9 µM | 0.37 µM |  |
| CCCc1cc(=O)oc2c3c(c4c(c12)OC(C)(C)C=C4)O[C@@H](C)[C@H](C)[C@@H]3F |  |  |  | EC50 [8]: Not independently evaluated; IC50 [9]: Not independently evaluated |
| CCCc1cc(=O)oc2c3c(c4c(c12)OC(C)(C)CC4)O[C@@H](C)[C@H](C)[C@@H]3N | 10 | 5.8 µM | 0.6 µM |  |
| CCCc1cc(=O)oc2c3c(c4c(c12)OC(C)(C)C=C4)O[C@@H](C)[C@H](C)[C@@H]3S |  | > 150 µM | 8.4 µM | TI [10]: Not measurable |
| CCCc1cc(=O)oc2c3c(c4c(c12)OC(C)(C)CC4)O[C@H](C)[C@@H](C)[C@@H]3O | 23 | 5.2 µM | 0.2 µM |  |
